These results are taken from ChEMBL document CHEMBL5244263, “Studies on fragment-based design of allosteric inhibitors of human factor XIa” (Bioorg Med Chem, 2020).

Calls of active or inactive are those of the source. The rule behind the calls is not given here.

As a reminder, the inhibition is the drop in the measured response relative to a control, in per cent. What is called IC50 is the concentration that inhibits the measured activity by half.

For assay [1], the species on record is Homo sapiens. Kind of assay: Selectivity for inhibition of human FXIa over FVIIa (unknown origin).
The species named for another assay is Bos taurus. Kind of assay: Inhibition of bovine trypsin using S-2222 as chromogenic substrate at 500 uM by chromogenic substrate hydrolysis assay.
Assay [2] has as its target Coagulation factor IX (Homo sapiens) (UniProt P00740). In words: Inhibition of human FIXa at 500 uM by chromogenic substrate hydrolysis assay.
In assay [3] the target is T1, Coagulation factor VII (Homo sapiens) (UniProt P08709).
T1 sequence (whole entry): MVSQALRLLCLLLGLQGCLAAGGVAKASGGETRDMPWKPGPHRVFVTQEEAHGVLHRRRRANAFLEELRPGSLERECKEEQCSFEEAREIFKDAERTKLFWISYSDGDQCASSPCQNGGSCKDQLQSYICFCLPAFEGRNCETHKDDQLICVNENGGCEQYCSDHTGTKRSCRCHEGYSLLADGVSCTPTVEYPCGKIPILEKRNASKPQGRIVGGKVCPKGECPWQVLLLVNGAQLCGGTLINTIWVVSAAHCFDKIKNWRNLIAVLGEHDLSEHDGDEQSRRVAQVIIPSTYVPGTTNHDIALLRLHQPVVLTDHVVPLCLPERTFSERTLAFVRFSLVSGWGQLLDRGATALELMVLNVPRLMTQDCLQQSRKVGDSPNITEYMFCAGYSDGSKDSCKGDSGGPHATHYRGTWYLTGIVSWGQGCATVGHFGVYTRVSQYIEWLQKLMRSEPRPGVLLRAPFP
Kind of assay: Inhibition of FVIIa (unknown origin) at 500 uM by chromogenic substrate hydrolysis assay.

Assay [4] has as its target Prothrombin (Homo sapiens) (UniProt P00734). In words: Inhibition of human thrombin at 500 uM by chromogenic substrate hydrolysis assay.
Assay [5] deals with T2, Coagulation factor XI (Homo sapiens, UniProt P03951). In words: Inhibition of human FXIa using S-2366 as chromogenic substrate preincubated with enzyme for 10 mins followed by substrate addition by spectrophotometric analysis relative to control. Further details: concentration or dose not given beside the values. Put shortly:
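hFXIa (0.765 nM final) preincubated with inhibitor or reference solution for 10 min at 37 °C in pH 7.4 buffer (50 mM Tris-HCl, 150 mM NaCl, 0.1% PEG8000, 0.02% Tween80). S-2366 (345 μM final) then added, and residual activity read on a microplate reader.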

The species entered for assay [6] is Homo sapiens. In words: Selectivity for inhibition of human FXIa over human thrombin.
For assay [7], the species on record is Homo sapiens. Kind of assay: Selectivity for inhibition of human FXIa over human FIXa.
Assay [8] deals with Coagulation factor X (Homo sapiens) (UniProt P00742). In words: Inhibition of human FXa using methoxycarbonyl-D-cyclohexylglycyl-Gly-Arg-p-nitroanilide as substrate at 500 uM by chromogenic substrate hydrolysis assay.
Sequence of Coagulation factor X (Homo sapiens) (P00742 41-179 limits assumed): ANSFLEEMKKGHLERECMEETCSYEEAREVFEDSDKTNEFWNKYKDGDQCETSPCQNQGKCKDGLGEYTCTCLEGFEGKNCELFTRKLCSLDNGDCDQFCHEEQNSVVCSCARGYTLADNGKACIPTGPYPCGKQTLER
Sequence of Coagulation factor X (Homo sapiens) (P00742 235-488 limits assumed): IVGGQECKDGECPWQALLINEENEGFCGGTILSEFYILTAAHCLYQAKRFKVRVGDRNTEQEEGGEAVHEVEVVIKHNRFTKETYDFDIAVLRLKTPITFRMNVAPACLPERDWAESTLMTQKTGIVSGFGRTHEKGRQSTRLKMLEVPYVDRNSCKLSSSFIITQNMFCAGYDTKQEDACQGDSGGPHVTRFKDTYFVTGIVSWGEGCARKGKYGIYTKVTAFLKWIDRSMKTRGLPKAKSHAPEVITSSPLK
Assay [9] concerns the target Plasma kallikrein (Homo sapiens) (UniProt P03952). Kind of assay: Inhibition of Kallikrein in human plasma at 500 uM by chromogenic substrate hydrolysis assay. The format is cell-free.
Assay [10] is filed under the species Homo sapiens. In words: Selectivity for inhibition of human FXIa over human FXa.
A short description of assay [11]: Selectivity for inhibition of human FXIa over bovine trypsin.
Assay [12] in a line: Selectivity for inhibition of human FXIa over bovine alpha-chymotrypsin.
For assay [13], the species on record is Homo sapiens. In words: Selectivity for inhibition of human FXIa over Kallikrein in human plasma. In kind it is cell-free.
Assay [14] has as its target Chymotrypsinogen A (Bos taurus) (UniProt P00766). In words: Inhibition of bovine alpha-chymotrypsin at 500 uM by chromogenic substrate hydrolysis assay.
In assay [15] the target is T2, Coagulation factor XI. In words: Inhibition of human FXIa using S-2366 as chromogenic substrate preincubated with enzyme for 10 mins followed by substrate addition by spectrophotometric analysis.

Sequence of Plasma kallikrein (Homo sapiens) (P03952 20-390 limits assumed): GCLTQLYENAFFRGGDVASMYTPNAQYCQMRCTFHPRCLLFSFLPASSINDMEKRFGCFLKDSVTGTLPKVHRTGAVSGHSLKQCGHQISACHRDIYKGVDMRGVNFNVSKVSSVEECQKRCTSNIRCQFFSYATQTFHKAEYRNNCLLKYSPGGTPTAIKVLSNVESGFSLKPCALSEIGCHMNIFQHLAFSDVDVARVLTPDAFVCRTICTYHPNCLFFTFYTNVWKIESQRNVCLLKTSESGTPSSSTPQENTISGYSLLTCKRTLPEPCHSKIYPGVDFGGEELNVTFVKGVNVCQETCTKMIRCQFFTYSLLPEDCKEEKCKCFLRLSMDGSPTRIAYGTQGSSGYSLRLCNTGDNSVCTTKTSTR
Sequence of Plasma kallikrein (Homo sapiens) (P03952 391-638 limits assumed): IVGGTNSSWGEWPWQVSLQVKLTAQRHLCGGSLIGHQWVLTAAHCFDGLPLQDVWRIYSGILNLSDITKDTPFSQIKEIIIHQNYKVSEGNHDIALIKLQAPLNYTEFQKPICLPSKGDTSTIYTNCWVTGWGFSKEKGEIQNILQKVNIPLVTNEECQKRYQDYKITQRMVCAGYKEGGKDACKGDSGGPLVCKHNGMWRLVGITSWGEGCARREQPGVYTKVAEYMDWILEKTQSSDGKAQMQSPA
T2 sequence (P03951 19-387 limits assumed): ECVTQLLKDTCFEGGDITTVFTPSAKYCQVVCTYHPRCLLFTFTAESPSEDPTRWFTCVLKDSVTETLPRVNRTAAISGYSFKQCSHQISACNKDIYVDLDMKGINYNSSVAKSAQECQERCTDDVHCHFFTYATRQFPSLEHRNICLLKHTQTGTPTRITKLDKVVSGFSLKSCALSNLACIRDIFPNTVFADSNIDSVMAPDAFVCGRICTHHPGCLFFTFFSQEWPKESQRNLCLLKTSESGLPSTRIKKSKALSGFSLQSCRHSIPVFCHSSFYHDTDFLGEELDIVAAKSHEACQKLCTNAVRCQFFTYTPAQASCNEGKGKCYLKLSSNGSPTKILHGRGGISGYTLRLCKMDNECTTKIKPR
T2 sequence (P03951 388-625 limits assumed): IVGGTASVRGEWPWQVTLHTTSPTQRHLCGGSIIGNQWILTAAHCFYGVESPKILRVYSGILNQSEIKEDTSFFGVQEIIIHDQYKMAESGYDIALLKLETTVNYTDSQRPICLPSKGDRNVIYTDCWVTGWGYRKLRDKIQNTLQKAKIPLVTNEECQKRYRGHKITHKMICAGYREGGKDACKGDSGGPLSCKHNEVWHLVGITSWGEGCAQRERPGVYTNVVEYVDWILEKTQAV
Sequence of Coagulation factor IX (Homo sapiens) (P00740 47-191 limits assumed): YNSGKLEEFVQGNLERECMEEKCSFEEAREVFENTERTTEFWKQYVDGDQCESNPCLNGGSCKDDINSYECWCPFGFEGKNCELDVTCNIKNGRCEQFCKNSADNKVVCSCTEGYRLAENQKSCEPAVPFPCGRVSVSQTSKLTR
Sequence of Coagulation factor IX (Homo sapiens) (P00740 227-461 limits assumed): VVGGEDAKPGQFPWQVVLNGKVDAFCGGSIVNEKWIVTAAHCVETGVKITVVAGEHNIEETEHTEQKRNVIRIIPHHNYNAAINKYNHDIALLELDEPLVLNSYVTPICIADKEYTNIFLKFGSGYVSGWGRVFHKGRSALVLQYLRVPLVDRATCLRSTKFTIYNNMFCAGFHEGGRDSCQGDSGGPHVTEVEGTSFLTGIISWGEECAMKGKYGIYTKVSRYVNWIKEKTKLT

Turning to `O=c1c2ccccc2nc(-c2ccc(OS(=O)(=O)O)cc2)n1Cc1ccccc1Cn1c(-c2ccc(OS(=O)(=O)O)cc2)nc2ccccc2c1=O`, the Selectivity ratio (in the assay filed under Homo sapiens [1]; in the assay listed under Homo sapiens [6]; in the assay filed under Homo sapiens [7]; in the assay filed under Homo sapiens [10]; in assay [11]; in assay [12]) was over 63 each time. Further, the Selectivity ratio in the assay filed under Homo sapiens [13] was over 63. In addition, the inhibition result (in the assay filed under Bos taurus; in assay [2]; in [3]; in assay [4]; in assay [8]; in assay [9]) was “inactive” each time. Also, the inhibition entry in assay [14] is “inactive”. The inhibition against Coagulation factor XI [5] was 87%. Moreover, the IC50 against Coagulation factor XI [15] came to 57 µM.

`O=c1c2ccccc2nc(-c2ccc(OS(=O)(=O)O)cc2)n1CCCCCn1c(-c2ccc(OS(=O)(=O)O)cc2)nc2ccccc2c1=O`: the Selectivity ratio (in the assay listed under Homo sapiens [1]; in the assay filed under Homo sapiens [6]; in the assay listed under Homo sapiens [7]; in the assay listed under Homo sapiens [10]; in [11]; in assay [12]) was over 63 each time. Further, the Selectivity ratio in the assay filed under Homo sapiens [13] was over 63. The inhibition result (in the assay listed under Bos taurus; in [2]; in assay [3]; in [4]; in assay [8]; in [9]) was “inactive” throughout. The inhibition result in assay [14] is “inactive”. The inhibition against Coagulation factor XI [5] amounted to 92%. Also, the IC50 on Coagulation factor XI [15] is 49 µM.

For `O=c1c2ccccc2nc(-c2ccc(OS(=O)(=O)O)cc2)n1CCCCCCCCCCCCn1cc(Cn2c(-c3ccc(OS(=O)(=O)O)cc3)nc3ccccc3c2=O)nn1`, the Selectivity ratio (in the assay listed under Homo sapiens [1]; in the assay listed under Homo sapiens [6]; in the assay filed under Homo sapiens [7]; in the assay listed under Homo sapiens [10]; in [11]; in [12]) was over 63 in each case. In addition, in the assay listed under Homo sapiens [13], the Selectivity ratio is over 63. In addition, the inhibition result (in the assay filed under Bos taurus; in assay [2]; in [3]; in assay [4]; in assay [8]; in assay [9]) was “inactive” each time. Further, in assay [14], the inhibition entry was “inactive”. Also, the inhibition at Coagulation factor XI [5] amounted to 112%. The same molecule showed a 50% inhibitory concentration (IC50) at Coagulation factor XI [15] of 35 µM.

Regarding `O=c1c2ccccc2nc(-c2ccc(OS(=O)(=O)O)cc2)n1CCCCCCCCn1cc(Cn2c(-c3ccc(OS(=O)(=O)O)cc3)nc3ccccc3c2=O)nn1`, the Selectivity ratio (in the assay listed under Homo sapiens [1]; in the assay listed under Homo sapiens [6]; in the assay listed under Homo sapiens [7]; in the assay listed under Homo sapiens [10]; in assay [11]; in assay [12]) was over 63 throughout. Further, in the assay listed under Homo sapiens [13], the Selectivity ratio was over 63. For the same molecule, the inhibition result (in the assay listed under Bos taurus; in [2]; in assay [3]; in [4]; in assay [8]; in assay [9]) was “inactive” in each case. In addition, in assay [14], the inhibition entry was “inactive”. For the same molecule, the inhibition against Coagulation factor XI [5] stood at 100%. On Coagulation factor XI [15], the IC50 turned out to be 39 µM.

Take `O=c1c(OS(=O)(=O)O)c(-c2ccc(OS(=O)(=O)O)c(OS(=O)(=O)O)c2)oc2cc(OS(=O)(=O)O)cc(OCc3cn(CCCCCCCCn4c(-c5ccc(OS(=O)(=O)O)cc5)nc5ccccc5c4=O)nn3)c12`: the inhibition entry (in the assay filed under Bos taurus; in [2]; in assay [3]; in assay [4]; in assay [8]; in assay [9]) was “inactive” throughout. In addition, in assay [14], the inhibition entry was “inactive”. At Coagulation factor XI [15], it took 133 µM to reach half-maximal inhibition (IC50).

Consider `COc1ccc2nc(-c3ccc(OS(=O)(=O)O)cc3)n(CCCCCCn3c(-c4ccc(OS(=O)(=O)O)cc4)nc4ccc(OC)cc4c3=O)c(=O)c2c1`, for which the Selectivity ratio (in the assay filed under Homo sapiens [1]; in the assay listed under Homo sapiens [6]; in the assay filed under Homo sapiens [7]; in the assay listed under Homo sapiens [10]; in [11]; in [12]) was over 63 each time. Moreover, in the assay listed under Homo sapiens [13], the Selectivity ratio is over 63. For the same molecule, the inhibition entry (in the assay listed under Bos taurus; in assay [2]; in [3]; in assay [4]; in assay [8]; in assay [9]) was “inactive” throughout. In addition, in assay [14], the inhibition entry was “inactive”. Also, the inhibition against Coagulation factor XI [5] was determined as 95%. Further, the IC50 at Coagulation factor XI [15] turned out to be 35 µM.

Take `O=c1c2ccccc2nc(-c2ccc(OS(=O)(=O)O)cc2)n1CCCCCCCCCCn1cc(Cn2c(-c3ccc(OS(=O)(=O)O)cc3)nc3ccccc3c2=O)nn1`: the Selectivity ratio (in the assay listed under Homo sapiens [1]; in the assay filed under Homo sapiens [6]; in the assay listed under Homo sapiens [7]; in the assay filed under Homo sapiens [10]; in assay [11]; in assay [12]) was over 63 throughout. Also, the Selectivity ratio in the assay filed under Homo sapiens [13] was over 63. In addition, the inhibition entry (in the assay filed under Bos taurus; in assay [2]; in assay [3]; in [4]; in assay [8]; in assay [9]) was “inactive” throughout. For the same molecule, the inhibition result in assay [14] was “inactive”. Besides, the inhibition on Coagulation factor XI [5] came out at 112%. The molecule further showed a concentration for half-maximal inhibition (IC50) at Coagulation factor XI [15] of 22 µM.

In the case of `O=c1c(OS(=O)(=O)O)c(-c2ccc(OS(=O)(=O)O)c(OS(=O)(=O)O)c2)oc2cc(OS(=O)(=O)O)cc(OCc3cn(CCCCCCCn4c(-c5ccc(OS(=O)(=O)O)cc5)nc5ccccc5c4=O)nn3)c12`, the inhibition entry (in the assay listed under Bos taurus; in assay [2]; in assay [3]; in assay [4]; in assay [8]; in assay [9]) was “inactive” in each case. Besides, in assay [14], the inhibition result is “inactive”. The same molecule gave an IC50 at Coagulation factor XI [15] of 139 µM.

Turning to `O=c1c(OS(=O)(=O)O)c(-c2ccc(OS(=O)(=O)O)c(OS(=O)(=O)O)c2)oc2cc(OS(=O)(=O)O)cc(OCc3cn(CCCCCCCCCCn4c(-c5ccc(OS(=O)(=O)O)cc5)nc5ccccc5c4=O)nn3)c12`, the inhibition entry (in the assay listed under Bos taurus; in [2]; in assay [3]; in assay [4]; in [8]; in assay [9]) was “inactive” throughout. The inhibition result in assay [14] is “inactive”. Besides, the IC50 against Coagulation factor XI [15] came to 51 µM.

As to `O=c1c2ccccc2nc(-c2ccc(OS(=O)(=O)O)cc2)n1CCCCCCn1c(-c2ccc(OS(=O)(=O)O)cc2)nc2ccccc2c1=O`, the Selectivity ratio (in the assay filed under Homo sapiens [1]; in the assay listed under Homo sapiens [6]; in the assay listed under Homo sapiens [7]; in the assay listed under Homo sapiens [10]; in assay [11]; in assay [12]) was over 63 throughout. The Selectivity ratio in the assay filed under Homo sapiens [13] was over 63. Moreover, the inhibition result (in the assay filed under Bos taurus; in assay [2]; in [3]; in [4]; in assay [8]; in assay [9]) was “inactive” in each case. Moreover, the inhibition result in assay [14] is “inactive”. The inhibition against Coagulation factor XI [5] came to 87%. At Coagulation factor XI [15], this molecule registered a half-inhibitory concentration (IC50) of 34 µM.

With `O=c1c(OS(=O)(=O)O)c(-c2ccc(OS(=O)(=O)O)c(OS(=O)(=O)O)c2)oc2cc(OS(=O)(=O)O)cc(OCc3cn(CCCCCCCCCn4c(-c5ccc(OS(=O)(=O)O)cc5)nc5ccccc5c4=O)nn3)c12`, the inhibition result (in the assay listed under Bos taurus; in assay [2]; in [3]; in assay [4]; in assay [8]; in assay [9]) was “inactive” throughout. The inhibition result in assay [14] is “inactive”. At Coagulation factor XI [15], this molecule returned a 50% inhibitory concentration (IC50) of 37 µM.
